Data reported in ChEMBL document CHEMBL1127305, “kappa Opioid receptor selective affinity labels: electrophilic benzeneacetamides as kappa-selective opioid antagonists” (J Med Chem, 1994).

Legend:
Assay type in all cases: functional, organism-based
Cavia porcellus [1] = species on record: Cavia porcellus; assay: Tested for wash-resistant activity by incubating guinea pig ileal longitudinal muscle (pre-treated with the compound) with naltrexone (500 nM).Number of determinations, n=3; conditions: Muscle tissue
How it was run: (§1)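 Agonist-treated guinea pig ileal longitudinal muscle was first washed forty times with Krebs' buffer. It was then incubated with naltrexone (500 nM) for 15 min. Read-out was percent recovery of twitch height.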

Cavia porcellus [2] = species on record: Cavia porcellus; assay: Tested for wash-resistant activity after forty post-washes (for removal of naltrexone) with Kreb's buffer pre-incubated with compound
How it was run: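 Agonist-treated guinea pig ileal longitudinal muscle was washed, then incubated with naltrexone (500 nM) for 15 min. A further forty washes with Krebs' buffer followed. Read-out was percent recovery of twitch height.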

Cavia porcellus [3] = species on record: Cavia porcellus; assay: Tested for wash-resistant activity in guinea pig ileal longitudinal muscle preparation, after forty washes with Kreb's buffer pre-incubated with compound; conditions: Muscle tissue
How it was run: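 Electrically stimulated guinea pig ileal longitudinal muscle was incubated with agonist, then given forty washes with Krebs' buffer. Read-out was percent recovery of twitch height.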

Cavia porcellus [4] = species on record: Cavia porcellus; assay: Tested for agonist potency by conducting tests on electrically stimulated guinea pig ileal longitudinal muscle preparation; conditions: Muscle tissue
How it was run: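 Electrically stimulated guinea pig ileal longitudinal muscle preparation. Values are arithmetic means of at least three experiments.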

Cavia porcellus [5] = species on record: Cavia porcellus; assay: Tested for wash-resistant activity by incubating guinea pig ileal longitudinal muscle (pre-treated with the compound) with naltrexone (500 nM). Number of determinations, n=3; conditions: Muscle tissue; how it was run: as §1

| SMILES | IC50 (Cavia porcellus [4]) | further results |
| --- | --- | --- |
| CN(C(=O)Cc1ccc(Cl)c(Cl)c1)[C@H](CN1CCCC1)c1cccc(N=C=S)c1 | 0.0238 µM | Recovery (Cavia porcellus [1]): 41%; Recovery (Cavia porcellus [2]): 0%; Recovery (Cavia porcellus [3]): 0% |
| COC(=O)/C=C/C(=O)Nc1cccc([C@@H](CN2CCCC2)N(C)C(=O)Cc2ccc(Cl)c(Cl)c2)c1 | 0.029 µM |  |
| CN(C(=O)Cc1ccc(Cl)c(Cl)c1)[C@H](CN1CCCC1)c1cccc(N)c1 | 0.00017 µM |  |
| CN(C(=O)Cc1ccc(Cl)c(Cl)c1)[C@@H](CN1CCCC1)c1ccccc1 | 0.198 µM |  |
| COC(=O)/C=C/C(=O)Nc1ccc([C@@H](CN2CCCC2)N(C)C(=O)Cc2ccc(Cl)c(Cl)c2)cc1 | 0.0112 µM |  |
| CN(C(=O)Cc1ccc(Cl)c(Cl)c1)C(CN1CCCC1)c1ccc(N)cc1 (stereo not drawn) | 0.00065 µM |  |
| CN(C(=O)Cc1ccc(Cl)c(Cl)c1)[C@H](CN1CCCC1)c1ccccc1 [ICI-199,441] | 0.00027 µM | Recovery (Cavia porcellus [3]): 20%; Recovery (Cavia porcellus [5]): 59% |
| CN(C(=O)Cc1ccc(Cl)c(Cl)c1)[C@H](CN1CCCC1)c1ccc(N=C=S)cc1 | 0.0386 µM |  |
